According to article PMC9389373 (RSC Advances, 2022):

Experiments:
[1] = tested on: MCF-7; assay: MTT cytotoxicity assay, MCF-7; assay type: cell-based; details: Homo sapiens, MCF7, read-out: IC50, μM MCF-7
Procedure, shortened: (§1)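 Cells came from the National Cancer Institute, Cairo, and were grown in RPMI-1640 with L-glutamine, 10% FBS and 1% penicillin-streptomycin at 37 °C, 5% CO2. Plated in triplicate in 96-well plates (5 × 10^4 cells). Next day, exposed to test compound at 0.01, 0.1, 1, 10 and 100 μM (48 h stated for MDA-MB-231 and MCF-10A). MTT added for 3 h; absorbance read; viability relative to control; IC50 derived.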

[2] = tested on: MDA-MB-231; assay: MTT cytotoxicity assay, MDA-MB-231; assay type: cell-based; details: read-out: IC50, μM MDA-MB-231, average of three independent trials
Procedure, shortened: as §1

[3] = molecular target: EGFR (Homo sapiens, UniProt P00533); assay: EGFR inhibition, ADP-Glo kinase assay; assay type: biochemical
EGFR, sequence (P00533 25-1210): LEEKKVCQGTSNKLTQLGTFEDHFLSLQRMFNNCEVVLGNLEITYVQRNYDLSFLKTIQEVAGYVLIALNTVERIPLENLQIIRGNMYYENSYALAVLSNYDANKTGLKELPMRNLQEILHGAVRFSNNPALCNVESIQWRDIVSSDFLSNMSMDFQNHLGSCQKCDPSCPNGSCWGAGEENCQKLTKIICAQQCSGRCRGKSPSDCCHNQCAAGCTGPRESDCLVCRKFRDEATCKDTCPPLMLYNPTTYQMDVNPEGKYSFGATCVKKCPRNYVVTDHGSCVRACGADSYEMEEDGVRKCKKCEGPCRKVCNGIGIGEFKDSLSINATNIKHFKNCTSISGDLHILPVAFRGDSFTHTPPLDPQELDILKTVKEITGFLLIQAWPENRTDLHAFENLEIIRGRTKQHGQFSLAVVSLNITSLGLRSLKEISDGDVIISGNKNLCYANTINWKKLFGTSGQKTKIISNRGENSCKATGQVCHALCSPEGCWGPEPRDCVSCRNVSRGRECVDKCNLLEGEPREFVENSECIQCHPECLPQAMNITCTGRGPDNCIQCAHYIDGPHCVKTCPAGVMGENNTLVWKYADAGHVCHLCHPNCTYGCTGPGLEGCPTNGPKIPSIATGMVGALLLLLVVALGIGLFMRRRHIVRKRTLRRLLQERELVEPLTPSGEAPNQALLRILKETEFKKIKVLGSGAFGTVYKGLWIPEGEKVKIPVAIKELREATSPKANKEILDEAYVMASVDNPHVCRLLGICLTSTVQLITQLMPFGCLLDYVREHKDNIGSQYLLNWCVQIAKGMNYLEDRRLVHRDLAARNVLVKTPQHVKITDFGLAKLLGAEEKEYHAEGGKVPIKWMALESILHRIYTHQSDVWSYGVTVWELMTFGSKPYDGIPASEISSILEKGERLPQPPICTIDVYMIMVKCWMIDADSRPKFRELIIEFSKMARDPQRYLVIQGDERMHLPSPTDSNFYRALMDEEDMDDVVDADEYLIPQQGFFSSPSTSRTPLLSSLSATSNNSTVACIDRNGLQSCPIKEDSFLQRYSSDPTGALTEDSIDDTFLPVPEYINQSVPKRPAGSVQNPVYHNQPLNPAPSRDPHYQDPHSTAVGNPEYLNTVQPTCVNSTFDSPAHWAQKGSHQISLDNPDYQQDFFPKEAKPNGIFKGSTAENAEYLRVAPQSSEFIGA

[4] = molecular target: PARP-1 (Homo sapiens, UniProt P09874); assay: PARP-1 enzyme inhibition assay; assay type: biochemical
PARP-1, sequence (P09874 whole entry): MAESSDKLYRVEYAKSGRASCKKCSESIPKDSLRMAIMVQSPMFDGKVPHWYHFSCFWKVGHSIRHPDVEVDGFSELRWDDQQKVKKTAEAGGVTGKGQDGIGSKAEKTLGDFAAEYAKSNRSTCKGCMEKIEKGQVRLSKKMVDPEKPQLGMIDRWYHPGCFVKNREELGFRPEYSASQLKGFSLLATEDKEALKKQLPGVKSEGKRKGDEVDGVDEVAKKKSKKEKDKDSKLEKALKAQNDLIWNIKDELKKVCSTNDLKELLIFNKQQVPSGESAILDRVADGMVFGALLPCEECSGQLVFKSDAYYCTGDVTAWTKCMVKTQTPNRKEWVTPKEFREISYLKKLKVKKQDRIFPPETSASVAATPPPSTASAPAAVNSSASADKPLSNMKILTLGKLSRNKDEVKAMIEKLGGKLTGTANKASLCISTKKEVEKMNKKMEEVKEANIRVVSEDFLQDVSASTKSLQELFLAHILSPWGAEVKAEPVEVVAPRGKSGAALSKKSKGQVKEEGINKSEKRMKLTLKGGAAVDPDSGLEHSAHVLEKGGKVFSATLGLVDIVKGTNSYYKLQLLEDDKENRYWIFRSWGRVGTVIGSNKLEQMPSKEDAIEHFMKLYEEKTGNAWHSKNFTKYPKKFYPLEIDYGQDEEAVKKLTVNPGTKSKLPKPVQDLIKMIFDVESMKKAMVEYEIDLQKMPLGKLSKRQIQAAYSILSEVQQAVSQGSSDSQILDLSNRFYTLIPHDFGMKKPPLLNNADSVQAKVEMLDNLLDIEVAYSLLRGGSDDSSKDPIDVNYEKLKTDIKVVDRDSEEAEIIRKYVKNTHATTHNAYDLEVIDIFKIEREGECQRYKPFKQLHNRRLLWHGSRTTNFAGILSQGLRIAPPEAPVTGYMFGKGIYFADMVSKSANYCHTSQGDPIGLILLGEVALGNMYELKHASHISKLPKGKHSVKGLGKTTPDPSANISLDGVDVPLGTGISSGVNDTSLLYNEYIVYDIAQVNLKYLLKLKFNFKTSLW

[5] = tested on: MDA-MB-231 cells; assay: RT-PCR gene expression of apoptosis-related genes; assay type: cell-based; details: 8i at 0.12 μM, 48 h, untreated control = 1
[6] = tested on: MDA-MB-231 cells; assay: Annexin V/PI staining flow cytometry, apoptosis-necrosis assessment; assay type: cell-based; details: 8i at 0.12 μM, 48 h
Procedure, shortened: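 MDA-MB-231 cells seeded overnight in 6-well plates (3–5 × 10^5 cells/well), then exposed to test compound for 48 h. Stained 30 min in the dark in Annexin binding buffer (25 mM CaCl2, 1.4 M NaCl, 0.1 M Hepes/NaOH, pH 7.4) with Annexin V-FITC (1:100) and PI (10 μg mL−1). Analysed by flow cytometry: Q1 necrosis, Q2 late apoptosis, Q4 early apoptosis.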

[7] = tested on: MDA-MB-231 cells; assay: DNA-aided cell cycle analysis by flow cytometry; assay type: cell-based; details: 8i at 0.12 μM, 48 h; control 9.83%
[8] = tested on: MCF-10A; assay: MTT cytotoxicity assay, normal breast cells MCF-10A; assay type: cell-based; details: Homo sapiens
Procedure, shortened: as §1

[9] = five concentrations, sigmoidal nonlinear regression

For `O=C(COc1ccc(C2=Nn3c(nnc3-c3ccccc3)SC2)cc1)NCCNC(=O)COc1ccc(C2=Nn3c(nnc3-c3ccccc3)SC2)cc1` [8a, N,N′-(Ethane-1,2-diyl)bis(2-(4-(3-phenyl-7H-[1,2,4]triazolo[3,4-b][1,3,4]thiadiazin-6-yl)phenoxy)acetamide)], the IC50 [1] was ≥ 50 µM.
In the case of `O=C(COc1ccc(C2=Nn3c(Cc4ccccc4)nnc3SC2)cc1)NCCNC(=O)COc1ccc(C2=Nn3c(Cc4ccccc4)nnc3SC2)cc1` [8b, N,N′-(Ethane-1,2-diyl)bis(2-(4-(3-benzyl-7H-[1,2,4]triazolo[3,4-b][1,3,4]thiadiazin-6-yl)phenoxy)acetamide)], the IC50 [1] is reported as 26.1 µM.
Compound `O=C(COc1ccccc1C1=Nn2c(nnc2-c2ccccc2)SC1)NCCNC(=O)COc1ccccc1C1=Nn2c(nnc2-c2ccccc2)SC1` [8c, N,N′-(Ethane-1,2-diyl)bis(2-(2-(3-phenyl-7H-[1,2,4]triazolo[3,4-b][1,3,4]thiadiazin-6-yl)phenoxy)acetamide)] has an IC50 [1] of 16.1 µM.
In the case of `Cc1nnc2n1N=C(c1ccccc1OCC(=O)NCCNC(=O)COc1ccccc1C1=Nn3c(C)nnc3SC1)CS2` [8d, N,N′-(Ethane-1,2-diyl)bis(2-(2-(3-methyl-7H-[1,2,4]triazolo[3,4-b][1,3,4]thiadiazin-6-yl)phenoxy)acetamide)], the IC50 [2] is reported as 0.421 µM, the IC50 [3] is reported as 0.124 µM and the “IC50, nM EGFR” value [3, 9] is reported as “poor inhibitory activities”. The IC50 [4] was 0.0199 µM, the “IC50, nM PARP-1” value [4, 9] was “poor inhibitory activities” and the IC50 [1] was 2.14 µM.
Work on `O=C(COc1ccc(C2=Nn3c(nnc3-c3ccccc3)SC2)cc1)NCCCNC(=O)COc1ccc(C2=Nn3c(nnc3-c3ccccc3)SC2)cc1` [8e, N,N′-(Propane-1,3-diyl)bis(2-(4-(3-phenyl-7H-[1,2,4]triazolo[3,4-b][1,3,4]thiadiazin-6-yl)phenoxy)acetamide)] yielded an IC50 [1] of 12.7 µM.
For `Cc1nnc2n1N=C(c1ccc(OCC(=O)NCCCNC(=O)COc3ccc(C4=Nn5c(C)nnc5SC4)cc3)cc1)CS2` [8f, N,N′-(Propane-1,3-diyl)bis(2-(4-(3-methyl-7H-[1,2,4]triazolo[3,4-b][1,3,4]thiadiazin-6-yl)phenoxy)acetamide)], the IC50 [1] was 7.12 µM.
Compound `O=C(COc1ccccc1C1=Nn2c(nnc2-c2ccccc2)SC1)NCCCNC(=O)COc1ccccc1C1=Nn2c(nnc2-c2ccccc2)SC1` [8g, N,N′-(Propane-1,3-diyl)bis(2-(2-(3-phenyl-7H-[1,2,4]triazolo[3,4-b][1,3,4]thiadiazin-6-yl)phenoxy)acetamide)] has an IC50 [1] of 11.2 µM.
For `O=C(COc1ccccc1C1=Nn2c(Cc3ccccc3)nnc2SC1)NCCCNC(=O)COc1ccccc1C1=Nn2c(Cc3ccccc3)nnc2SC1` [8h, N,N′-(Propane-1,3-diyl)bis(2-(2-(3-benzyl-7H-[1,2,4]triazolo[3,4-b][1,3,4]thiadiazin-6-yl)phenoxy)acetamide)], the IC50 [2] was ≥ 50 µM and the IC50 [1] was 21.1 µM.
With `Cc1nnc2n1N=C(c1ccccc1OCC(=O)NCCCNC(=O)COc1ccccc1C1=Nn3c(C)nnc3SC1)CS2` [8i, N,N′-(Propane-1,3-diyl)bis(2-(2-(3-methyl-7H-[1,2,4]triazolo[3,4-b][1,3,4]thiadiazin-6-yl)phenoxy)acetamide)] the “Bcl-2 gene level, fold change” value ([5]; decrease) was 0.35 fold, the “Bax gene level, fold change” value ([5]; increase) was 4.46 fold and the “P53 gene level, fold change” value ([5]; increase) was 4.8 fold. For the same compound, the “caspase-3 gene level, fold change” value ([5]; increase) was 3.9 fold, the “caspase-8 gene level, fold change” value ([5]; increase) was 6.36 fold and the “caspase-9 gene level, fold change” value ([5]; increase) was 2.9 fold. For the same compound, the IC50 [3] was 0.0647 µM, the “necrosis, fold compared to control” value [6] was 3.14 fold and the “total apoptosis, fold compared to control” value [6] was 38 fold. For the same compound, the “late apoptosis (Q2)” value ([6]; control 0.18%) was 19.51%, the “early apoptosis (Q4)” value ([6]; control 0.63%) was 11.23% and the “total apoptotic cell death” value ([6]; control 0.81%) was 30.74%. The “necrosis (Q1)” value ([6]; control 1.3%) was 4.08%, the “cell population at G2/M” value [7] was 24.04% and the IC50 ([8]; 48 h, read-out: IC50 MCF-10A) was 52.4 µM. For the same compound, the inhibition at 100 µM ([8]; read-out: cell inhibition) was ~90% and the IC50 [1] was 1.31 µM.
`O=C(COc1ccc(C2=Nn3c(nnc3-c3ccccc3)SC2)cc1)NCCCCNC(=O)COc1ccc(C2=Nn3c(nnc3-c3ccccc3)SC2)cc1` [8j, N,N′-(Butane-1,4-diyl)bis(2-(4-(3-phenyl-7H-[1,2,4]triazolo[3,4-b][1,3,4]thiadiazin-6-yl)phenoxy)acetamide)] showed an IC50 [1] of 14.9 µM.
For `O=C(COc1ccccc1C1=Nn2c(nnc2-c2ccccc2)SC1)NCCCCNC(=O)COc1ccccc1C1=Nn2c(nnc2-c2ccccc2)SC1` [8k, N,N′-(Butane-1,4-diyl)bis(2-(2-(3-phenyl-7H-[1,2,4]triazolo[3,4-b][1,3,4]thiadiazin-6-yl)phenoxy)acetamide)], the IC50 [1] was 13.1 µM.
Compound `O=C(COc1ccccc1C1=Nn2cnnc2SC1)NCCCCNC(=O)COc1ccccc1C1=Nn2cnnc2SC1` [8l, N,N′-(Butane-1,4-diyl)bis(2-(2-(7H-[1,2,4]triazolo[3,4-b][1,3,4]thiadiazin-6-yl)phenoxy)-acetamide)] has an IC50 [3] of 0.0789 µM, an IC50 [4] of 0.00687 µM and an IC50 [1] of 5.31 µM.
In the case of `O=C(COc1ccc(-c2cnc3ccccc3n2)cc1)NCCNC(=O)COc1ccc(-c2cnc3ccccc3n2)cc1` [10a, N,N′-(Ethane-1,2-diyl)bis(2-(4-(quinoxalin-2-yl)phenoxy)acetamide)], the IC50 [2] is reported as ≥ 50 µM and the IC50 [1] is reported as 32 µM.
With `Cc1cc2ncc(-c3ccc(OCC(=O)NCCNC(=O)COc4ccc(-c5cnc6cc(C)c(C)cc6n5)cc4)cc3)nc2cc1C` [10b, N,N′-(Ethane-1,2-diyl)bis(2-(4-(6,7-dimethylquinoxalin-2-yl)phenoxy)acetamide)] the IC50 [1] was ≥ 50 µM.
For `O=C(COc1ccccc1-c1cnc2ccccc2n1)NCCNC(=O)COc1ccccc1-c1cnc2ccccc2n1` [10c, N,N′-(Ethane-1,2-diyl)bis(2-(2-(quinoxalin-2-yl)phenoxy)acetamide)], the IC50 [1] was 7.61 µM.
For `O=C(COc1ccc(-c2cnc3ccccc3n2)cc1)NCCCNC(=O)COc1ccc(-c2cnc3ccccc3n2)cc1` [10d, N,N′-(Propane-1,3-diyl)bis(2-(4-(quinoxalin-2-yl)phenoxy)acetamide)], the IC50 [2] was ≥ 50 µM and the IC50 [1] was 23.2 µM.
Compound `Cc1cc2ncc(-c3ccccc3OCC(=O)NCCCCNC(=O)COc3ccccc3-c3cnc4cc(C)c(C)cc4n3)nc2cc1C` [10e, N,N′-(Butane-1,4-diyl)bis(2-(2-(6,7-dimethylquinoxalin-2-yl)phenoxy)acetamide)] has an IC50 [1] of 31.2 µM.
`C#Cc1cccc(Nc2ncnc3cc(OCCOC)c(OCCOC)cc23)c1` [Erlotinib, reference compound] showed an IC50 [1] of 0.32 µM.
